{
  "source": "ChEMBL document CHEMBL1671761",
  "about": "“Preclinical characterization of BI 201335, a C-terminal carboxylic acid inhibitor of the hepatitis C virus NS3-NS4A protease” (Antimicrob Agents Chemother, 2010)",
  "key": {"[1]": {"target": "Calpain-1 catalytic subunit (Homo sapiens) (UniProt P07384)", "test": "Inhibition of human calpain-1 at 10 uM"}, "Mesocricetus auratus": {"species_on_record": "Mesocricetus auratus", "test": "Inhibition of syrian hamster potassium channel-ATP at 10 uM"}, "[2]": {"test": "Tmax in dog at 5 mg/kg, po", "format": "ADME, organism-based, Canis lupus familiaris", "design": "dose 5 mg/kg, route oral", "conditions": "in vivo", "summary_of_the_method": "(§1)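 Fasted male beagle dogs (9.8-13.8 kg) given a single oral dose in 0.5% Methocel/0.3% Tween 80. Plasma taken by solid-phase extraction and measured by LC-MS/MS at m/z 869.3 (LOQ 50 nM). Noncompartmental analysis. Mean ± SE for three males.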"}, "[3]": {"target": "Pro-cathepsin H (Homo sapiens) (UniProt P09668)", "test": "Inhibition of human cathepsin H at 10 uM"}, "Homo sapiens [4]": {"species_on_record": "Homo sapiens", "test": "Inhibition of human dopamine receptor 4.2 at 10 uM"}, "[5]": {"target": "Histamine H3 receptor (Homo sapiens) (UniProt Q9Y5N1)", "test": "Inhibition of human H3 receptor at 10 uM"}, "[6]": {"target": "5-hydroxytryptamine receptor 1A (Homo sapiens) (UniProt P08908)", "test": "Inhibition of human 5-HT1A receptor at 10 uM"}, "[7]": {"target": "Matrilysin (Homo sapiens) (UniProt P09237)", "sequence (P09237 whole entry)": "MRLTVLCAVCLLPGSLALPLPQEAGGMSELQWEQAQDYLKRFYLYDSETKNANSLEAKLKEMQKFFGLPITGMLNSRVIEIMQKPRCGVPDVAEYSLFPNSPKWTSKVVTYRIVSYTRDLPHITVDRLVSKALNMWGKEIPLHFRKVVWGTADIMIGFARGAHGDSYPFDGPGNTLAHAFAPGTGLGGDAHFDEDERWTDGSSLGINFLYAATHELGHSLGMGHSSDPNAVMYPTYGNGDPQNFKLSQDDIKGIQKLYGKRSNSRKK", "test": "Inhibition of human MMP-7 at 10 uM"}, "[8]": {"target": "Neutrophil collagenase (Homo sapiens) (UniProt P22894)", "test": "Inhibition of human MMP-8 at 10 uM"}, "Rattus norvegicus [9]": {"species_on_record": "Rattus norvegicus", "test": "Inhibition of rat calcium channel N-type at 10 uM"}, "Caspase-9 (Homo sapiens)": {"target": "Caspase-9 (Homo sapiens) (UniProt P55211)", "test": "Inhibition of human caspase-9 at 10 uM"}, "Hepatitis C virus": {"system": "Hepatitis C virus", "test": "Antiviral activity against HCV 2a clone JFH1 infected in Huh7 cells assessed as inhibition of viral replication after 72 hrs by RT-PCR", "format": "functional, organism-based, Hepacivirus hominis", "conditions": "genotype 2a clone JFH1, Huh-7, 72 h", "summary_of_the_method": "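Genotype 2a replicon (Huh-7 cells carrying an unadapted JFH-1 NS3-NS5B subgenomic replicon) was kept with 0.25 mg/ml G418 and plated at 10,000 cells/well without G418. Next day, serial dilutions in DMEM/10% FBS/0.5% DMSO were added for 72 h. Replicon RNA was measured by TaqMan RT-PCR and normalized to total RNA. Mean ± SD, ≥3 experiments.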"}, "[10]": {"test": "AUC in monkey at 5 mg/kg, po", "format": "ADME, organism-based, Macaca mulatta", "design": "dose 5 mg/kg, route oral", "conditions": "rhesus monkey, plasma", "summary_of_the_method": "(§2)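 Single oral dose of 5 mg/kg in 0.5% Methocel with 0.3% Tween 80 (10 ml/kg) to fasted male animals: Sprague-Dawley rats (275-300 g, overnight fast with 10% dextrose water), rhesus monkeys, beagle dogs. Rat blood from cannulated carotid at 0-8 h, pooled from 3 rats per time point; monkey/dog n=3. Plasma solid-phase extracted, LC-MS/MS at m/z 869.3; noncompartmental analysis.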"}, "[11]": {"target": "Histamine H2 receptor (Homo sapiens) (UniProt P25021)", "sequence (P25021 whole entry)": "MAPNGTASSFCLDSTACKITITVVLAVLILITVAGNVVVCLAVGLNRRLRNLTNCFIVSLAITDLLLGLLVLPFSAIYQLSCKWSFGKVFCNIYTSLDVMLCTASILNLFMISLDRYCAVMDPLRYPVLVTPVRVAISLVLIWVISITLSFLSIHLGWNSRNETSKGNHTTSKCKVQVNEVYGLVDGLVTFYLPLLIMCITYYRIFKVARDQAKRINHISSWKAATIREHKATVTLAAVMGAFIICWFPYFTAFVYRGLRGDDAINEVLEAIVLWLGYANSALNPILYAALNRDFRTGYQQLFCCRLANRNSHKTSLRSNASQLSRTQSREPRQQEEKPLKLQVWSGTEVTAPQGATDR", "test": "Inhibition of human H2 receptor at 10 uM"}, "Caspase-5 (Homo sapiens)": {"target": "Caspase-5 (Homo sapiens) (UniProt P51878)", "test": "Inhibition of human caspase-5 at 10 uM"}, "Homo sapiens [12]": {"species_on_record": "Homo sapiens", "test": "Inhibition of human nicotinic acetylcholine receptor at 10 uM"}, "Caspase-6 (Homo sapiens)": {"target": "Caspase-6 (Homo sapiens) (UniProt P55212)", "test": "Inhibition of human caspase-6 at 10 uM"}, "[13]": {"target": "5-hydroxytryptamine receptor 2A (Rattus norvegicus) (UniProt P14842)", "sequence (P14842 whole entry)": "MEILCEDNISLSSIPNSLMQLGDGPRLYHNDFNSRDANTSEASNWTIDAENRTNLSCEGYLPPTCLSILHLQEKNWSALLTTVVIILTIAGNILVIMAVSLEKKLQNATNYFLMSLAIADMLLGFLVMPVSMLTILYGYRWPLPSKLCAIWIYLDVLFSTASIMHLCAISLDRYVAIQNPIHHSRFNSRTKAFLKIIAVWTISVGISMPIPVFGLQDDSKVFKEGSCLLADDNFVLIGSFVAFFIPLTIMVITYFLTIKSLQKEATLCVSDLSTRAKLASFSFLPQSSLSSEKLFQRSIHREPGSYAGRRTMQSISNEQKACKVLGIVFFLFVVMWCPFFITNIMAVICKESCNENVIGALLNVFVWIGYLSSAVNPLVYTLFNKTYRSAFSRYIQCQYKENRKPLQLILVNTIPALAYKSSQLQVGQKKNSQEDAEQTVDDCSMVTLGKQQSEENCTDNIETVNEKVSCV", "test": "Inhibition of rat 5-HT2A receptor at 10 uM"}, "[14]": {"target": "Coagulation factor X (Homo sapiens) (UniProt P00742)", "test": "Inhibition of human factor 10a at 10 uM"}, "[15]": {"test": "Mean retention time in dog at 5 mg/kg, po", "format": "ADME, organism-based, Canis lupus familiaris", "design": "dose 5 mg/kg, route oral", "conditions": "in vivo", "summary_of_the_method": "as §1"}, "[16]": {"target": "Disintegrin and metalloproteinase domain-containing protein 17 (Homo sapiens) (UniProt P78536)", "test": "Inhibition of human TACE at 10 uM"}, "[17]": {"target": "Matrix metalloproteinase-9 (Homo sapiens) (UniProt P14780)", "sequence (P14780 whole entry)": "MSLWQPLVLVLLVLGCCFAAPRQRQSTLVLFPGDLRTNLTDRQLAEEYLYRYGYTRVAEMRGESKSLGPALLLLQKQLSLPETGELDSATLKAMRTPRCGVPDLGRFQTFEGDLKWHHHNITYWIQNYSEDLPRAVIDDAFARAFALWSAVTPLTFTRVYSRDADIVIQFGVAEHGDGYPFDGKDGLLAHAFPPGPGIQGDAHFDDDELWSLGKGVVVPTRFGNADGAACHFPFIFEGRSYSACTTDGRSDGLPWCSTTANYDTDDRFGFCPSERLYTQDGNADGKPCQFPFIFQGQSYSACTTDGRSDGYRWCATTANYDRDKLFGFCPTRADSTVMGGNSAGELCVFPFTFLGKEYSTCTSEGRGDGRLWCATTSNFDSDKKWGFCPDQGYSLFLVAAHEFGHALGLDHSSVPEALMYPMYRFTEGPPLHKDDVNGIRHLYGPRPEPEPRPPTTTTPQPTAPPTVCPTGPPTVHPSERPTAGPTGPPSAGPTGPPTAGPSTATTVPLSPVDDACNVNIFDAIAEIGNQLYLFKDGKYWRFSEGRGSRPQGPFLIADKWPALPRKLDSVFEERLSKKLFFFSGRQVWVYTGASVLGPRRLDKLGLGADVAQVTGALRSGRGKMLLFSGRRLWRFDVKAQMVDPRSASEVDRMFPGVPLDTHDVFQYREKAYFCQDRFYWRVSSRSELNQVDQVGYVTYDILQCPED", "test": "Inhibition of human MMP-9 at 10 uM"}, "Rattus norvegicus [18]": {"species_on_record": "Rattus norvegicus", "test": "Inhibition of rat mAChR at 10 uM"}, "[19]": {"target": "Histamine H1 receptor (Homo sapiens) (UniProt P35367)", "test": "Inhibition of human H1 receptor at 10 uM"}, "[20]": {"target": "Serine/threonine protein phosphatase PP2B-alpha catalytic subunit (Homo sapiens) (UniProt P16298)", "test": "Inhibition of human PP2B at 10 uM"}, "Caspase-8 (Homo sapiens)": {"target": "Caspase-8 (Homo sapiens) (UniProt Q14790)", "sequence (Q14790 217-374 limits assumed)": "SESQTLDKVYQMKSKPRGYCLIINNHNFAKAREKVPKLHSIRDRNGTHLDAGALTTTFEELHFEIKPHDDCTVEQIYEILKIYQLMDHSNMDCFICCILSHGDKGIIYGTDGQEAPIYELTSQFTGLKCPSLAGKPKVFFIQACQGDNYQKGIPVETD", "sequence (Q14790 385-479 limits assumed)": "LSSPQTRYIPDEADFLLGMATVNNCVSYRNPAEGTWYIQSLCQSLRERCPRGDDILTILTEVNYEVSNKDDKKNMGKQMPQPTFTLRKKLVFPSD", "test": "Inhibition of human caspase-8 at 10 uM"}, "[21]": {"target": "5-hydroxytryptamine receptor 7 (Homo sapiens) (UniProt P34969)", "sequence (P34969 whole entry)": "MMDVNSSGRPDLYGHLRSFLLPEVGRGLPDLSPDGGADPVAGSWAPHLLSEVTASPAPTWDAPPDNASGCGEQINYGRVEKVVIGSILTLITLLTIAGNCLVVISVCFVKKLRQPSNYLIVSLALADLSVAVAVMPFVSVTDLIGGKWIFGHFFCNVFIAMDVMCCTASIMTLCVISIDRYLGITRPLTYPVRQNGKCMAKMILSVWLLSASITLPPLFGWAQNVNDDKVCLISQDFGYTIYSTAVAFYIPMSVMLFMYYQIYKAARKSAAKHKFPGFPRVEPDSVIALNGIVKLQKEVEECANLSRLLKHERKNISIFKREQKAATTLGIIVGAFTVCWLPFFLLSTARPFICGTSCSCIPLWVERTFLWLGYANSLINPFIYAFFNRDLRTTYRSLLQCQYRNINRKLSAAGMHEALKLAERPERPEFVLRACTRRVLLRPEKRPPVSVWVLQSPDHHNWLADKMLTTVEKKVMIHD", "test": "Inhibition of human 5-HT7 receptor at 10 uM"}, "[22]": {"target": "Small conductance calcium-activated potassium channel (Rattus norvegicus) (UniProt P70604+P70606+P70605)", "test": "Inhibition of rat Small conductance calcium-activated potassium channel at 10 uM", "format": "protein assay"}, "[23]": {"target": "Procathepsin L (Homo sapiens) (UniProt P07711)", "test": "Inhibition of human cathepsin L at 10 uM"}, "[24]": {"target": "D(1A) dopamine receptor (Homo sapiens) (UniProt P21728)", "sequence (P21728 whole entry)": "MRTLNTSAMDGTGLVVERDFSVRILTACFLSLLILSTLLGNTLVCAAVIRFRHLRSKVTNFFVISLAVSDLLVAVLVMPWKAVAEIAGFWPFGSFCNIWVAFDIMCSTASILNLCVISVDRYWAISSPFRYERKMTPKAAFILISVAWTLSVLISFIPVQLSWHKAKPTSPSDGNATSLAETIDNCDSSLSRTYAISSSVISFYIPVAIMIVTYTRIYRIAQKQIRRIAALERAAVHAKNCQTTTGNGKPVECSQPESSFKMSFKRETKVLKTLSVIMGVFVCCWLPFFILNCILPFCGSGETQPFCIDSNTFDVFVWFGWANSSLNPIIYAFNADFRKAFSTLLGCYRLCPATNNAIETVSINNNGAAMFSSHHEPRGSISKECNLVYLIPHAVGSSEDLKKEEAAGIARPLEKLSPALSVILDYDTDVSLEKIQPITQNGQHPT", "test": "Inhibition of human dopamine receptor 1 at 10 uM"}, "Rattus norvegicus [25]": {"species_on_record": "Rattus norvegicus", "test": "Inhibition of rat GABA B receptor at 10 uM"}, "[26]": {"target": "Caspase-10 (Homo sapiens) (UniProt Q92851)", "sequence (Q92851 220-415 limits assumed)": "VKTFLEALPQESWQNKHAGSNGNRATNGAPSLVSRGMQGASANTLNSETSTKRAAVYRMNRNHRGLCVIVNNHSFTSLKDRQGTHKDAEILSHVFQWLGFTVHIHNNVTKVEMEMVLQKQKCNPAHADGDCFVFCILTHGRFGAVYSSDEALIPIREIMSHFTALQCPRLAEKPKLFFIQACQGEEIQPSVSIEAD", "sequence (Q92851 416-521 limits assumed)": "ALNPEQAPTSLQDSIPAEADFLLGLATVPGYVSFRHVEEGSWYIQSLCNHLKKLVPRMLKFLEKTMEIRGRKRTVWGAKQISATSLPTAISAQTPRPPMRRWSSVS", "test": "Inhibition of human recombinant caspase-10 expressed in Escherichia coli at 10 uM by fluorimetry"}, "[27]": {"target": "Neprilysin (Homo sapiens) (UniProt P08473)", "sequence (P08473 whole entry)": "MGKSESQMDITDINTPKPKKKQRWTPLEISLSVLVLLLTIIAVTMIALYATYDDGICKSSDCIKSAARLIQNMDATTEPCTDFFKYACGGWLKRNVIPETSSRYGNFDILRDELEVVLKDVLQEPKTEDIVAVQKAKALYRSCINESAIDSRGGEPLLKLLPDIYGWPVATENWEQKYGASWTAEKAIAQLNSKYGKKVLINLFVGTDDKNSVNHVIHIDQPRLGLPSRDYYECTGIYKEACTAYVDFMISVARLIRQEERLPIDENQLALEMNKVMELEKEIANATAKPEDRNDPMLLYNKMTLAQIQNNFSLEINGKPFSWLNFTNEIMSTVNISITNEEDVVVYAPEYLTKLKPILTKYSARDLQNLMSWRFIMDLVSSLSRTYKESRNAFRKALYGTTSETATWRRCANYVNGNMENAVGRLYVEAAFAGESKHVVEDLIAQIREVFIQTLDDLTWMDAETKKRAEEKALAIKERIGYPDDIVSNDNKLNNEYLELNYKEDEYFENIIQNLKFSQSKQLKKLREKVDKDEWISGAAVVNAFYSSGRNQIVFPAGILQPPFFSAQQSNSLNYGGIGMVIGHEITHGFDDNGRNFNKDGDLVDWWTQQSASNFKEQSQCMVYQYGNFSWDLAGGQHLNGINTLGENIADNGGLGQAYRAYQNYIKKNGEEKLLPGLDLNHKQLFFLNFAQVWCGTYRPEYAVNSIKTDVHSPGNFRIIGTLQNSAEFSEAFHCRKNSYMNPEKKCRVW", "test": "Inhibition of human neutral endopeptidase at 10 uM"}, "[28]": {"test": "Tmax in monkey at 5 mg/kg, po", "format": "ADME, organism-based, Macaca mulatta", "design": "dose 5 mg/kg, route oral", "conditions": "rhesus monkey, in vivo", "summary_of_the_method": "(§3)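 Fasted male rhesus monkeys (3.0-4.8 kg) given a single oral dose in 0.5% Methocel/0.3% Tween 80. Plasma taken by solid-phase extraction and measured by LC-MS/MS at m/z 869.3 (LOQ 10 nM). Noncompartmental analysis. Mean ± SE for three males.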"}, "Rattus norvegicus [29]": {"species_on_record": "Rattus norvegicus", "test": "Inhibition of rat GABA-A receptor, agonist site at 10 uM", "format": "functional"}, "[30]": {"target": "Plasminogen (Homo sapiens) (UniProt P00747)", "test": "Inhibition of human plasmin at 10 uM"}, "[31]": {"target": "Cathepsin Z (Homo sapiens) (UniProt Q9UBR2)", "test": "Inhibition of human cathepsin X at 10 uM"}, "[32]": {"target": "D(4) dopamine receptor (Homo sapiens) (UniProt P21917)", "test": "Inhibition of human dopamine receptor 4.4 at 10 uM"}, "[33]": {"target": "Neutrophil elastase (Homo sapiens) (UniProt P08246)", "sequence (P08246 whole entry)": "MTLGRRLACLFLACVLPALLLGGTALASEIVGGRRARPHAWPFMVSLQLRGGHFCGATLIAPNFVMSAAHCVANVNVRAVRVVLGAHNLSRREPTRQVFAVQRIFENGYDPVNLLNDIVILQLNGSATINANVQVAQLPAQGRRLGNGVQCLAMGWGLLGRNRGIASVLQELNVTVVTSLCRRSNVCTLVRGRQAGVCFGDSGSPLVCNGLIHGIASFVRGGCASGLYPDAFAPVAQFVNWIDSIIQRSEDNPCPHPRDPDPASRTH", "test": "Inhibition of human serum elastase, neutrophil at 10 uM by fluorimetry"}, "[34]": {"test": "AUC (0 to infinity) in dog at 5 mg/kg, po", "format": "ADME, organism-based, Canis lupus familiaris", "design": "time infinity, dose 5 mg/kg, route oral", "conditions": "plasma", "summary_of_the_method": "as §2"}, "[35]": {"target": "Neutrophil elastase (Homo sapiens) (UniProt P08246)", "test": "Inhibition of human elastase, leukocyte at 10 uM"}, "[36]": {"target": "Coagulation factor VII (Homo sapiens) (UniProt P08709)", "sequence (P08709 61-212 limits assumed)": "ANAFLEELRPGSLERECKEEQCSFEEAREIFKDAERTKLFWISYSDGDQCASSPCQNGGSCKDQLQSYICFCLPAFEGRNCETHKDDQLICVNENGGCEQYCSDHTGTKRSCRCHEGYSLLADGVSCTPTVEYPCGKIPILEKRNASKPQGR", "sequence (P08709 213-466 limits assumed)": "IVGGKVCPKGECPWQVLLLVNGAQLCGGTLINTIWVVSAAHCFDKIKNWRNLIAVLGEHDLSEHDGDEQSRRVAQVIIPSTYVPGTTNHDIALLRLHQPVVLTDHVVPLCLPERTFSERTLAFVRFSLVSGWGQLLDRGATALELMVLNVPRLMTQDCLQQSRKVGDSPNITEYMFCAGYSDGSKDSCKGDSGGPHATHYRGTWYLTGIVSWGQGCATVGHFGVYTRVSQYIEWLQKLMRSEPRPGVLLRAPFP", "test": "Inhibition of human factor 7a at 10 uM"}, "[37]": {"test": "Mean retention time in monkey at 5 mg/kg, po", "format": "ADME, organism-based, Macaca mulatta", "design": "dose 5 mg/kg, route oral", "conditions": "rhesus monkey, in vivo", "summary_of_the_method": "as §3"}, "Caspase-3 (Homo sapiens)": {"target": "Caspase-3 (Homo sapiens) (UniProt P42574)", "test": "Inhibition of human caspase-3 at 10 uM"}},
  "note": "pEC50: −log10 of the molar value.",
  "data": [
    {"smiles": "C=C[C@@H]1C[C@]1(NC(=O)[C@@H]1C[C@@H](Oc2cc(-c3csc(NC(=O)C(C)C)n3)nc3c(Br)c(OC)ccc23)CN1C(=O)[C@@H](NC(=O)OC1CCCC1)C(C)(C)C)C(=O)O", "values": [
      {"measurement": "inhibition", "setting": "[1]", "value": 18, "unit": "%"},
      {"measurement": "inhibition", "setting": "Mesocricetus auratus", "value": 12, "unit": "%"},
      {"measurement": "Tmax", "setting": "[2]", "value": 0.83, "unit": "h"},
      {"measurement": "inhibition", "setting": "[3]", "value": 21, "unit": "%"},
      {"measurement": "inhibition", "setting": "Homo sapiens [4]", "value": 58, "unit": "%"},
      {"measurement": "inhibition", "setting": "[5]", "value": 5, "unit": "%"},
      {"measurement": "inhibition", "setting": "[6]", "value": 18, "unit": "%"},
      {"measurement": "inhibition", "setting": "[7]", "value": 6, "unit": "%"},
      {"measurement": "inhibition", "setting": "[8]", "value": 6, "unit": "%"},
      {"measurement": "inhibition", "setting": "Rattus norvegicus [9]", "value": 9, "unit": "%"},
      {"measurement": "inhibition", "setting": "Caspase-9 (Homo sapiens)", "value": 23, "unit": "%"},
      {"measurement": "pEC50", "setting": "Hepatitis C virus", "value": 7.30},
      {"measurement": "AUC", "setting": "[10]", "value": 8.3, "unit": "µM·h"},
      {"measurement": "inhibition", "setting": "[11]", "value": 21, "unit": "%"},
      {"measurement": "inhibition", "setting": "Caspase-5 (Homo sapiens)", "value": 24, "unit": "%"},
      {"measurement": "inhibition", "setting": "Homo sapiens [12]", "value": 22, "unit": "%"},
      {"measurement": "inhibition", "setting": "Caspase-6 (Homo sapiens)", "value": 28, "unit": "%"},
      {"measurement": "inhibition", "setting": "[13]", "value": 7, "unit": "%"},
      {"measurement": "inhibition", "setting": "[14]", "value": 5, "unit": "%"},
      {"measurement": "MRT", "setting": "[15]", "value": 3.7, "unit": "h"},
      {"measurement": "inhibition", "setting": "[16]", "value": 77, "unit": "%"},
      {"measurement": "inhibition", "setting": "[17]", "value": 13, "unit": "%"},
      {"measurement": "inhibition", "setting": "Rattus norvegicus [18]", "value": 5, "unit": "%"},
      {"measurement": "inhibition", "setting": "[19]", "value": 3, "unit": "%"},
      {"measurement": "inhibition", "setting": "[20]", "value": 50, "unit": "%"},
      {"measurement": "inhibition", "setting": "Caspase-8 (Homo sapiens)", "value": 5, "unit": "%"},
      {"measurement": "inhibition", "setting": "[21]", "value": 3, "unit": "%"},
      {"measurement": "inhibition", "setting": "[22]", "value": 2, "unit": "%"},
      {"measurement": "inhibition", "setting": "[23]", "value": 7, "unit": "%"},
      {"measurement": "inhibition", "setting": "[24]", "value": 14, "unit": "%"},
      {"measurement": "inhibition", "setting": "Rattus norvegicus [25]", "value": 9, "unit": "%"},
      {"measurement": "inhibition", "setting": "[26]", "value": 12, "unit": "%"},
      {"measurement": "inhibition", "setting": "[27]", "value": 3, "unit": "%"},
      {"measurement": "Tmax", "setting": "[28]", "value": 2, "unit": "h"},
      {"measurement": "inhibition", "setting": "Rattus norvegicus [29]", "value": 16, "unit": "%"},
      {"measurement": "inhibition", "setting": "[30]", "value": 18, "unit": "%"},
      {"measurement": "inhibition", "setting": "[31]", "value": 0, "unit": "%"},
      {"measurement": "inhibition", "setting": "[32]", "value": 39, "unit": "%"},
      {"measurement": "inhibition", "setting": "[33]", "value": 22, "unit": "%"},
      {"measurement": "AUC(0-inf)", "setting": "[34]", "value": 14, "unit": "µM·h"},
      {"measurement": "inhibition", "setting": "[35]", "value": 3, "unit": "%"},
      {"measurement": "inhibition", "setting": "[36]", "value": 6, "unit": "%"},
      {"measurement": "MRT", "setting": "[37]", "value": 2.6, "unit": "h"},
      {"measurement": "inhibition", "setting": "Caspase-3 (Homo sapiens)", "value": 5, "unit": "%"}
    ]}
  ]
}
